Test results: ChEMBL document CHEMBL4400582, “Identification of Imidazo[1,2-b]pyridazine Derivatives as Potent, Selective, and Orally Active Tyk2 JH2 Inhibitors” (ACS Med Chem Lett, 2019)
≈ marks a conversion by molar mass, not a printed value. Calls of active or inactive are those of the source. The calls are words filed in the database; no cut-off is given here.

How the values were obtained:
[1] = target: T1, Non-receptor tyrosine-protein kinase TYK2 (Homo sapiens, UniProt P29597); assay: Inhibition of fluorescein-labeled kinase tracer binding to His-TVMV-fused TYK2 JH2 domain (575 to 869 residues) (unknown origin) measured after 90 mins by HTRF assay
T1 sequence (P29597 whole entry, the tested form may be a part): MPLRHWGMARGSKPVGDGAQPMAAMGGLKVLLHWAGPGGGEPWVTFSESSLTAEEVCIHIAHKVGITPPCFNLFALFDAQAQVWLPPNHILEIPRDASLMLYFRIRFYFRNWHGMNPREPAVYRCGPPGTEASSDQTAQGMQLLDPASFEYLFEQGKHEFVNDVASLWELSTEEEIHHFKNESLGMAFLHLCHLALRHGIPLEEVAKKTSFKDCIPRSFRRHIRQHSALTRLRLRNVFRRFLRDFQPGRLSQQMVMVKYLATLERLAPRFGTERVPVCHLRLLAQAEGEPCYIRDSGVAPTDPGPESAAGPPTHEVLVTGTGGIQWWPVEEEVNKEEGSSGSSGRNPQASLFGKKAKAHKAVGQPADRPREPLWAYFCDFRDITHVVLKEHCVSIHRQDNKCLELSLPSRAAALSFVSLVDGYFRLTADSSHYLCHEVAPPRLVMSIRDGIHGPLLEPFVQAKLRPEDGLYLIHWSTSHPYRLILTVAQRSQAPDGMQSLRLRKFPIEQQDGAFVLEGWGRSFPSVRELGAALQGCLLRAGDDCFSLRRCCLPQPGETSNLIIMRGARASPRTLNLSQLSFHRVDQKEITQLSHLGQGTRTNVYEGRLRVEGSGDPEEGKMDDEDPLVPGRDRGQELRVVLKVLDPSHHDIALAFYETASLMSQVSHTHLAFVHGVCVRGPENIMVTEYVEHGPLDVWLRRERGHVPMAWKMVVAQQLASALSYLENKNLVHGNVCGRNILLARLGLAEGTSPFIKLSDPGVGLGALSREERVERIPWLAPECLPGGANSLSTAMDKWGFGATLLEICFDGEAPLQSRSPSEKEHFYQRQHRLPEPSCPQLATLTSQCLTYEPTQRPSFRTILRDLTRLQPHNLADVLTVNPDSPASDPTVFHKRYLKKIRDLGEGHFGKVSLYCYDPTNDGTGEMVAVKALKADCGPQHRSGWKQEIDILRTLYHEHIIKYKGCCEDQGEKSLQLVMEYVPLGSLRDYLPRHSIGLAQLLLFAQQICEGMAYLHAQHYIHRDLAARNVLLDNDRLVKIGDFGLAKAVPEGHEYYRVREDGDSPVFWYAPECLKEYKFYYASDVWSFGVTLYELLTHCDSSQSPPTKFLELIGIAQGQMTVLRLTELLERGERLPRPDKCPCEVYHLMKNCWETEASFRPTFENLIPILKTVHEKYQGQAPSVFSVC

[2] = target: T1, Non-receptor tyrosine-protein kinase TYK2; assay: Inhibition of TYK2 JH2 domain in IFNalpha/IL23-stimulated human Kit225 cells by luciferase reporter assay
[3] = target: T1, Non-receptor tyrosine-protein kinase TYK2; assay: Inhibition of TYK2 JH2 domain in human whole blood assessed as decrease in IFNalpha/IL2-induced STAT phosphorylation preincubated for 1 hr followed by IFNalpha/IL2 stimulation and measured after 15 mins by fluorescence assay; format: tissue-based
[4] = Stability in human liver microsomes assessed as parent compound remaining; format: ADME, Microsome
Procedure, shortened: (§1)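 Compound was incubated 10 min with human, rat or mouse liver microsomes. Parent remaining is reported as percent.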

[5] = Stability in rat liver microsomes assessed as parent compound remaining; format: ADME, Microsome; procedure, shortened: as §1
[6] = Stability in mouse liver microsomes assessed as parent compound remaining; format: ADME, Microsome; procedure, shortened: as §1
[7] = Cmax in mouse at 10 mg/kg, po; format: ADME, organism-based; set-up: dose 10 mg/kg, route oral; details: in vivo
Procedure, shortened: (§2)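 Oral PK in the listed species. Vehicle 5:5:90 TPGS/EtOH/PEG300. An IV arm was dosed at 2 mg/kg.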

[8] = AUC (0 to 24 hrs) in mouse at 10 mg/kg, po; format: ADME, organism-based; set-up: time < 24 hr, dose 10 mg/kg, route oral; details: in vivo; procedure, shortened: as §2
[9] = Oral bioavailability in mouse at 10 mg/kg; format: ADME, organism-based; details: in vivo; procedure, shortened: as §2
[10] = Cmax in rat at 10 mg/kg, po; format: ADME, organism-based; set-up: dose 10 mg/kg, route oral; details: in vivo; procedure, shortened: as §2
[11] = AUC (0 to 24 hrs) in rat at 10 mg/kg, po; format: ADME, organism-based; set-up: time < 24 hr, dose 10 mg/kg, route oral; details: in vivo; procedure, shortened: as §2
[12] = Clearance in rat at 10 mg/kg, po; format: ADME, organism-based; details: in vivo; procedure, shortened: as §2
[13] = Oral bioavailability in rat at 10 mg/kg; format: ADME, organism-based; details: in vivo; procedure, shortened: as §2
[14] = Cmax in cynomolgus monkey at 10 mg/kg, po; format: ADME, organism-based, Macaca fascicularis; set-up: dose 10 mg/kg, route oral; details: in vivo; procedure, shortened: as §2
[15] = AUC (0 to 24 hrs) in cynomolgus monkey at 10 mg/kg, po; format: ADME, organism-based, Macaca fascicularis; set-up: time < 24 hr, dose 10 mg/kg, route oral; details: in vivo; procedure, shortened: as §2
[16] = Clearance in cynomolgus monkey at 10 mg/kg, po; format: ADME, organism-based, Macaca fascicularis; details: in vivo; procedure, shortened: as §2
[17] = Oral bioavailability in cynomolgus monkey at 10 mg/kg; format: ADME, organism-based, Macaca fascicularis; details: in vivo; procedure, shortened: as §2
[18] = Cmax in dog at 10 mg/kg, po; format: ADME, organism-based, Canis lupus familiaris; set-up: dose 10 mg/kg, route oral; details: in vivo; procedure, shortened: as §2
[19] = AUC (0 to 24 hrs) in dog at 10 mg/kg, po; format: ADME, organism-based, Canis lupus familiaris; set-up: time < 24 hr, dose 10 mg/kg, route oral; details: in vivo; procedure, shortened: as §2
[20] = Clearance in dog at 10 mg/kg, po; format: ADME, organism-based, Canis lupus familiaris; details: in vivo; procedure, shortened: as §2
[21] = Oral bioavailability in dog at 10 mg/kg; format: ADME, organism-based, Canis lupus familiaris; details: in vivo; procedure, shortened: as §2
Rattus norvegicus [22] = assay: Inhibition of IL12/IL18-induced IFNgamma production in po dosed Lewis rat pretreated for 1 hr followed by IL12 stimulation for 1 hr and subsequent IL18 addition and measured after 3 hrs by ELISA; format: functional, organism-based
Procedure, shortened: (§3)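 Rats were dosed in 5:5:90 TPGS/EtOH/PEG300, challenged with IL-12 1 h later and with IL-18 a further hour later. Plasma was collected 5 h after dosing for IFNγ levels. Inhibition is relative to vehicle.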

Rattus norvegicus [23] = assay: Inhibition of IL12/IL18-induced IFNgamma production in Lewis rat at 1 mg/kg, po pretreated for 1 hr followed by IL12 stimulation for 1 hr and subsequent IL18 addition and measured after 3 hrs by ELISA relative to control; format: functional; procedure, shortened: as §3
Rattus norvegicus [24] = assay: Inhibition of IL12/IL18-induced IFNgamma production in Lewis rat at 10 mg/kg, po pretreated for 1 hr followed by IL12 stimulation for 1 hr and subsequent IL18 addition and measured after 3 hrs by ELISA relative to control; format: functional; procedure, shortened: as §3
Rattus norvegicus [25] = assay: Antiarthritic activity in incomplete Freund's adjuvant-induced Lewis rat arthritis model assessed as reduction in paw volume at 5 to 10 mg/kg, po bid for 20 days by plethysmometric method; format: functional, organism-based
Procedure, shortened: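 Rat adjuvant arthritis. Adjuvant was given on day zero. Compound was dosed twice daily from day 0 to day 20 in 5:5:90 TPGS/EtOH/PEG300. Paw volume was measured periodically.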

[26] = Clearance in mouse at 2 mg/kg, iv; details: in vivo
[27] = Permeability of the compound in human Caco2 cells; format: ADME, cell-based; details: Caco-2, read-out: permeability
[28] = Aqueous solubility of the compound at pH 6.5; format: physicochemical; details: buffer
[29] = Aqueous solubility of the compound at pH 1; format: physicochemical; details: buffer

SMILES	Ki [1]	IC50 [2]	IC50 [3]	further results
CNc1cc(Nc2cccn(-c3ncc(F)cn3)c2=O)nn2c(C(=O)NC3CC3)cnc12	0.38 nM	235 nM	464 nM	
CNc1cc(Nc2cccn(C3CC3)c2=O)nn2c(C(=O)NC3CC3)cnc12	0.33 nM	131 nM	817 nM	Stability [4]: 88%; Stability [5]: 71%; Stability [6]: 39%
CNc1cc(Nc2cccn(C)c2=O)nn2c(C(=O)NC3CC3)cnc12	0.74 nM	614 nM	Nd(Insoluble)	Stability [4]: 56%; Stability [5]: 63%; Stability [6]: 10%
CNc1cc(Nc2cccn(-c3cccc(F)n3)c2=O)nn2c(C(=O)N[C@@H]3C[C@@H]3F)cnc12	0.024 nM	12 nM	136 nM	
CNc1cc(Nc2cccn(-c3cccc(F)n3)c2=O)nn2c(C(=O)NC3CC3)cnc12	0.22 nM	70 nM	371 nM	
CNc1cc(Nc2cccn(-c3ccc(C(C)(C)O)cc3)c2=O)nn2c(C(=O)NC3CC3)cnc12	0.07 nM	111 nM	811 nM	
CNc1cc(Nc2cccn(-c3ccccn3)c2=O)nn2c(C(=O)NC(C)C)cnc12	0.13 nM	153 nM	750 nM	
CNc1cc(Nc2cccn(-c3ccccn3)c2=O)nn2c(C(=O)N[C@@H]3C[C@@H]3F)cnc12				Cmax [7]: 15 µM; AUC(0-t) at 24 h [8]: 19 µM·h; bioavailability [9]: 86%; Cmax [10]: 9.4 µM; AUC(0-t) at 24 h [11]: 57 µM·h; CL/F [12]: 0.468 L/h/kg; bioavailability [13]: 114%; Cmax [14]: 1.8 µM; AUC(0-t) at 24 h [15]: 11 µM·h; CL/F [16]: 1.02 L/h/kg; bioavailability [17]: 46%; Cmax [18]: 0.93 µM; AUC(0-t) at 24 h [19]: 8 µM·h; CL/F [20]: 1.5 L/h/kg; bioavailability [21]: 50%; inhibition (Rattus norvegicus [22]): Dose-dependent effect; inhibition in vivo at 1 mg/kg (Rattus norvegicus [23]): 45%; inhibition in vivo at 10 mg/kg (Rattus norvegicus [24]): 77%; Activity (Rattus norvegicus [25]): Active; clearance [26]: 0.96 L/h/kg
CNc1cc(Nc2cccn(-c3ccccn3)c2=O)nn2c(C(=O)NC3CC3)cnc12	0.34 nM	94 nM	382 to 398 nM	Papp [27]: 169 nm/s
CNc1cc(Nc2cccn(-c3ccc(F)cn3)c2=O)nn2c(C(=O)N[C@@H]3C[C@@H]3F)cnc12	0.035 nM	26 nM	85 nM	
CNc1cc(Nc2cccn(-c3ccc(C)nn3)c2=O)nn2c(C(=O)N[C@@H]3C[C@@H]3F)cnc12	0.018 nM	41 nM	63 nM	
CNc1cc(Nc2cccn(-c3ccc(C)nn3)c2=O)nn2c(C(=O)NC3CC3)cnc12	0.091 nM	147 nM	247 nM	
CNc1cc(Nc2cccn(-c3ccccn3)c2=O)nn2c(C(=O)NCC(C)(C)CO)cnc12	0.29 nM	84 nM	285 nM	
CNc1cc(Nc2cccn(-c3cc(C)n(C)n3)c2=O)nn2c(C(=O)N[C@@H]3C[C@@H]3F)cnc12	0.015 nM	22 nM	90 nM	
CNc1cc(Nc2cccn(-c3ccncc3)c2=O)nn2c(C(=O)NC3CC3)cnc12	0.29 nM	148 nM	346 nM	Papp [27]: 38 nm/s
CNc1cc(Nc2cccn(-c3ccccn3)c2=O)nn2c(C(=O)NC3CCC3)cnc12	0.26 nM	60 nM	384 nM	
CNc1cc(Nc2cccn(-c3ccc(C#N)cc3)c2=O)nn2c(C(=O)NC3CC3)cnc12	0.2 nM	90 nM	268 nM	Stability [4]: 92%; Stability [5]: 77%; Stability [6]: 71%; solubility [28]: < 1 µg/mL; solubility [29]: 2 µg/mL (≈ 4.54 µM)
CNc1cc(Nc2cccn(-c3ccc(F)cn3)c2=O)nn2c(C(=O)NC3CC3)cnc12	0.15 nM	99 nM	236 nM	
CNc1cc(Nc2cccn(-c3cc(C)n(C)n3)c2=O)nn2c(C(=O)NC3CC3)cnc12	0.48 nM	135 nM	340 nM	Papp [27]: 142 nm/s
CNc1cc(Nc2cccn(-c3ncccc3F)c2=O)nn2c(C(=O)NC3CC3)cnc12	0.12 nM	61 nM	313 nM	Papp [27]: 59 nm/s
